SENP6 inh: SENP6 protease inhibition. actives 1.8% (n = 330,000). AID 2599. Recombinant SENP6 catalytic domain, aminoluciferin luminescence. Q9GZR1. inhibition, % at 10 µM;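 active = inhibition above about 50% at the single tested dose, limit read from the data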;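 also: plate controls were DMSO wells with enzyme for no effect and DMSO wells lacking enzyme for full effect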
Target sequence (Q9GZR1 628-1112 limits assumed): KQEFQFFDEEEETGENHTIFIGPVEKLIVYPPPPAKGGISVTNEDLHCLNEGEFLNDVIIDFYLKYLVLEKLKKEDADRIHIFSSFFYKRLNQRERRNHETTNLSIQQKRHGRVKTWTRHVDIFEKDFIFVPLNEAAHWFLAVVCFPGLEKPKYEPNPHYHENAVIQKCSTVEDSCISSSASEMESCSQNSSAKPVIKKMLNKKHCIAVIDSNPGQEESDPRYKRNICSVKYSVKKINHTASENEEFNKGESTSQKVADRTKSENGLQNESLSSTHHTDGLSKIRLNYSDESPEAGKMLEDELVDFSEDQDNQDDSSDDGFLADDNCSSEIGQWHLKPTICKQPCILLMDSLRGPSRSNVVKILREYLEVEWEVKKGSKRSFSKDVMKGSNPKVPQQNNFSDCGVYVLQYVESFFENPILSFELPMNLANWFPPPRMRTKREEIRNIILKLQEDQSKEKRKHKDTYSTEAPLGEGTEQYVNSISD
UCH37 inh: blocks the human deubiquitinase UCH37 | Q9Y5K5 | inhibition, % (concentration not given with the values) | purified proteasome/UCH37, Ub-AMC cleavage fluorescence | actives 0.33% (n = 330,000);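 active = mean inhibition over replicate wells above about 20%, limit read from the data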;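 also: 0% = compound-free wells with enzyme and 100% = wells lacking proteasome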
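Material: Human UCH37 enzyme supplied as purified proteasome complex | Schedule: 30 min preincubation with enzyme, 25 min cleavage at room temperature | Detection: AMC fluorescence 355/460 nm | Measure: % inhibition of Ub-AMC cleavage fluorescence | Controls: Wells without proteasome as full block, compound-free enzyme plus substrate as uninhibited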
SENP8 block-1: blocks human SENP8 cleavage of Nedd8 substrate. Q96LD8. recombinant SENP8, Nedd8 substrate fluorescence. inhibition, % at 20 µM. actives 0.64% (n = 360,000); in the data active = inhibition mostly above about 40%, no sharp cut-off; inactive = mostly below about 27%
SENP7 inh: blocks the human protease SENP7; actives 1.5% (n = 330,000); Q9BQF6; recombinant SENP7, Z-RLRGG-aminoluciferin luminescence, 40 min; inhibition, % at 5 µM;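 active = inhibition above about 50% at the single test dose, limit read from the data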;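 also: plate controls were DMSO with enzyme for no effect and no enzyme buffer wells for full effect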
SENP1 inh: SENP1 (human) catalytic domain inhibition; Q9P0U3; inhibition, % at 10 µM; AID 624204; actives 0.21% (n = 360,000); recombinant SENP1 catalytic domain, CyPet-SUMO1-YPet FRET cleavage;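 active = inhibition at least 30% at 10 µM, raw YFP signal under a set limit, fluorescence ratio 0.5 to 1.5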;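 also: 0% = enzyme with DMSO and 100% = no enzyme wells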
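Material – human SENP1 catalytic domain · Input – SENP1 enzyme, 20 pM final · Compound dosing – single concentration of 10 µM compound, 0.5% DMSO final · Timing – enzyme reaction for 50 min at room temperature, dark · Measured by – FRET fluorescence in CFP and YFP emission channels · Control set – no-enzyme wells low, DMSO-plus-enzyme wells high control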
SENP8 block-2: SENP8 protease inhibition | actives 1.2% (n = 330,000) | purified SENP8, Z-RLRGG-aminoluciferin cleavage, luminescence | Q96LD8 | inhibition, % at 10 µM; in the data active = inhibition above about 50%
SENP8 confirm: confirmation of human SENP8 protease inhibitors. shares compounds with SENP7 inh. actives 40% (n = 6,200). AID 488912. Recombinant SENP8, Z-RLRGG-aminoluciferin luminescence, 60 min. inhibition, % at 12.5 µM;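 active = mean inhibition across replicates above about 50%, limit read from the data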
SENP6 confirm: confirmation of human SENP6 protease inhibitors; shares compounds with SENP7 inh; recombinant SENP6, Z-RLRGG-aminoluciferin luminescence; inhibition, % at 12.5 µM; actives 58% (n = 6,200)
SENP7 confirm: confirmation of human SENP7 protease inhibitors; shares compounds with SENP7 inh; recombinant SENP7, Z-RLRGG-aminoluciferin luminescence, 40 min; inhibition, % at 12.5 µM; actives 69% (n = 6,200)
Casp3 SENP sel: selectivity test for SENP inhibitors: human caspase-3 inhibition. shares compounds with SENP7 inh. inhibition, % at 12.5 µM. AID 488918. actives 60% (n = 6,200). purified caspase-3, Z-DEVD-aminoluciferin luminescence, 60 min;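 active = mean inhibition above about 50%, limit read from the data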;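 also: plate controls were enzyme with DMSO for no effect and wells without caspase-3 for full effect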
Target sequence (P42574 28-227 limits assumed): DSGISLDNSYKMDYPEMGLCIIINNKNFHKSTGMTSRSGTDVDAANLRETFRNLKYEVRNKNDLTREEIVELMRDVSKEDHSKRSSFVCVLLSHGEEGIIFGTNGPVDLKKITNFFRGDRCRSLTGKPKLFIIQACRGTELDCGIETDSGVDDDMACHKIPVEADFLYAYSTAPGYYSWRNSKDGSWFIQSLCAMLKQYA
SENP luc ctr: counter-screen for SENP inhibitors: luminescence interference; shares compounds with SENP7 inh; AID 488919; inhibition, % at 12.5 µM; actives 39% (n = 6,200); Pre-incubated SENP8/Z-RLRGG-aminoluciferin, luciferase luminescence interference;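 active = mean inhibition above about 50% when retested at one dose, limit read from the data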;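 also: plate controls were DMSO wells with completed reaction for no effect and substrate without enzyme for full effect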
The depositor's hits bear a star; i = inactive; . = no result shown. The list is not random: actives were taken first. Their share in the collection is about 2.6%.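 The calls were made as follows, unless noted: active = mean inhibition above about 50% in the one-dose retest (limit read from the data); inactive = the rest.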

SMILES	SENP6 inh	UCH37 inh	SENP8 block-1	SENP7 inh	SENP1 inh	SENP8 block-2	SENP8 confirm	SENP6 confirm	SENP7 confirm	Casp3 SENP sel	SENP luc ctr
CC(=NNC(=O)CNC(=O)c1ccccc1F)c1ccc2c(c1)CCCC2	.	1	.	.	.	.	.	.	.	.	.
Cc1cccc(C(=O)Nc2ccc(C(=O)NN=Cc3cccc(C)n3)cc2)c1	.	4	.	.	.	.	.	.	.	.	.
COc1ccc(/C(N)=N/OC(=O)c2cccc([N+](=O)[O-])c2)cc1	5	1	24	11	1	-6	.	.	.	.	.
NC(=O)c1ccccc1NC(=O)c1ccc2c(c1)OCO2	70*	1	-11	70*	-2	57*	-22	52*	88*	81*	39
O=C(Nc1ccc2[nH]c(=S)sc2c1)c1ccccc1	34	9	-14	52*	-6	42	66*	67*	88*	83*	74*
Clc1ccc(-c2nnc(-c3ccccc3Cl)o2)cc1	83*	0	6	87*	2	50*	4	45	52*	39	23
COc1ccc(CCn2c(N)c(C#N)c3nc4ccccc4nc32)cc1OC	62*	-25	-446	46	-103	54*	-2	22	4	6	2
COC(=O)CCC(=O)N1CN2CN(C(=O)CCC(=O)OC)CC([N+](=O)[O-])(C2)C1	95*	3	19	8	-3	0	-26	-21	-11	-11	-8
CC1=NN(C(N)=S)C(=O)C1N=Nc1c(Cl)cc([N+](=O)[O-])cc1Cl (centres undefined)	98*	19	47*	82*	7	95*	96*	96*	101*	95*	65*
O=C(O)C(Oc1ccc2cc(-c3ccc(Cl)cc3)c(=O)oc2c1)c1ccccc1 (centres undefined)	77*	i	i	30	-134	46	74*	75*	63*	44	14
CC(Oc1ccccc1F)c1ccnc2nc(N=CN(C)C)nn12 (centres undefined)	.	-39	.	.	.	.	.	.	.	.	.
CC(=NNC(=O)c1cc(C2CC2)nc2ccccc12)c1ccc(C)s1	.	-41	.	.	.	.	.	.	.	.	.
CN=c1scc(-c2cccs2)n1/N=C/c1ccccc1O	96*	.	-40	95*	-1	94*	50	94*	102*	94*	19
COC(=O)C=c1sc(=C(C#N)C(=O)NCc2ccco2)n(-c2ccccc2)c1=O	.	2	.	.	.	.	.	.	.	.	.
CCc1ccc(NC(=O)Nc2cccs2)cc1	78*	1	9	47	8	57*	2	56*	89*	53*	8
COc1ccc(/C=N/n2c(SC)nnc(C(C)(C)C)c2=O)cc1OC	-6	.	19	-1	0	0	.	.	.	.	.
Cn1cccc1C(=O)N/N=C/c1c(Cl)cccc1Cl	79*	.	4	83*	10	76*	83*	82*	72*	91*	26
CCOC(=O)c1c(NC(=O)/C=C/c2ccc(C)o2)sc(C)c1C	-5	-47	-81	-7	-21	-6	.	.	.	.	.
NC(=NOC(=O)c1cc([N+](=O)[O-])ccc1Cl)c1ccccn1	.	2	.	.	.	.	.	.	.	.	.
COc1cccc(NC(=O)CN(C)C(=O)CSCC(=O)Nc2ccc(C)cc2)c1	-2	1	2	9	2	9	.	.	.	.	.
CC(Cn1nnc([N+](=O)[O-])n1)=NNC(=O)c1ccc(C)cc1	.	7	.	.	.	.	.	.	.	.	.
CCOC(=O)c1ccc(-c2ccc(CO)o2)cc1	65*	i	-272	55*	-2	29	60*	57*	86*	73*	64*
C=C(Cl)COc1ccc2c(CC)cc(=O)oc2c1	-18	-39	-129	57*	-2	-20	6	6	6	3	0
NC(=O)c1c(NC(=O)c2ccccc2)sc2c1CCc1ccccc1-2	10	-121	-272	64*	-4	-4	-26	-18	-6	-6	-9
N#C/C(=C/c1ccc(N2CCOCC2)c([N+](=O)[O-])c1)C(N)=O	-2	8	14	90*	2	-7	21	8	5	4	2
SMILES	SENP6 inh	UCH37 inh	SENP8 block-1	SENP7 inh	SENP1 inh	SENP8 block-2	SENP8 confirm	SENP6 confirm	SENP7 confirm	Casp3 SENP sel	SENP luc ctr
Cc1ccc(Cn2nc(C)c(C=NNC(=O)c3cccnc3)c2C)cc1	.	4	.	.	.	.	.	.	.	.	.
COc1ccc(NC(=O)c2ccccc2)cc1	51*	0	15	58*	0	41	31	32	78*	79*	57*
Nc1nonc1-n1nnc(C(=O)NN=Cc2ccncc2)c1-c1ccccc1	.	8	.	.	.	.	.	.	.	.	.
O=C(Nc1ccc(C(=O)c2ccccc2)cc1)c1ccccc1	38	5	18	29	2	20	.	.	.	.	.
CC1=NN(c2ccc(Br)cc2)C(=O)/C1=C/c1cccs1	75*	4	43*	70*	0	1	-28	-14	-7	-10	-9
O=c1c2cc(F)ccc2sn1-c1ccc(F)cc1	93*	0	7	44	0	88*	92*	93*	100*	92*	86*
COc1cccc(C=NNc2ccc([N+](=O)[O-])cn2)c1O	.	3	.	.	.	.	.	.	.	.	.
O=S1CCC(=NO)c2ccccc21 (centres undefined)	.	0	.	.	.	.	.	.	.	.	.
O=C(Nc1cccnc1)c1ccc(-c2ccccc2)cc1	33	0	18	82*	1	66*	51*	70*	96*	75*	37
COc1cccc(C(=O)Nc2ccc3[nH]ncc3c2)c1	17	1	15	6	0	16	.	.	.	.	.
CCOc1ccc2nc(NC(=S)N(C)C)sc2c1	77*	5	14	57*	0	49	71*	69*	92*	58*	82*
CN=C1SC(CC(=O)Nc2c(C)cccc2C)C(=O)N1N=Cc1cccs1 (centres undefined)	.	3	.	.	.	.	.	.	.	.	.
N=C1/C(=C\c2ccc(OC(=O)c3ccco3)cc2)C(=O)N=C2SC=NN12	.	8	26	.	-78	.	.	.	.	.	.
CCS(=O)(=O)c1ccc2oc(Nc3ccccc3C)nc2c1	81*	0	9	79*	1	69*	82*	81*	97*	92*	84*
COc1ccc(-c2nc(-c3cccc(C(F)(F)F)c3)no2)cc1OC	-14	5	-27	-7	0	-16	.	.	.	.	.
CCOC(=O)c1c(N)sc(C(N)=O)c1C	-1	2	10	-4	-2	-4	.	.	.	.	.

Screens: PubChem, several laboratories
